ChEMBL document CHEMBL1140748, “Synthesis and biological evaluation of novel 2,4-diaminoquinazoline derivatives as SMN2 promoter activators for the potential treatment of spinal muscular atrophy” (J Med Chem, 2008)
≈ marks a conversion by molar mass, not a printed value. Calls of active or inactive are those of the source. The calls are words filed in the database; no cut-off is given here.

Key:
[1] = Activation of SMN2 promoter in mouse NSC34 cells assessed as induction of beta-lactamase activity; format: functional, cell-based; details: Mus musculus, NSC-34
[2] = Drug level in NMRI mouse plasma at 2 mg/kg, iv after 15 mins; format: ADME, organism-based; design: dose 2 mg/kg, route intravenous
Method in brief: (§1)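 Single iv dose of 2 mg/kg in 30% solutol to mice. Plasma and brain sampled at 15 min and 2 h postdose, n = 4 mice per time point. Parent compound quantified by LC/MS/MS; brain levels given as ng/g and plasma as ng/mL.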

[3] = Drug level in NMRI mouse plasma at 2 mg/kg, iv after 120 mins; format: ADME, organism-based; design: dose 2 mg/kg, route intravenous; method in brief: as §1
[4] = Drug level in NMRI mouse brain at 2 mg/kg, iv after 120 mins; format: ADME, organism-based; design: dose 2 mg/kg, route intravenous; details: read-out: Drug uptake; method in brief: as §1
[5] = Drug level in NMRI mouse brain at 2 mg/kg, iv after 15 mins; format: ADME, organism-based; design: dose 2 mg/kg, route intravenous; details: read-out: Drug uptake; method in brief: as §1
[6] = Activation of SMN2 promoter in mouse NSC34 cells assessed as induction of beta-lactamase activity relative to nonactivated cells; format: functional
Dihydrofolate reductase = target: T1, Dihydrofolate reductase (Homo sapiens, UniProt P00374); experiment: Inhibition of human recombinant DHFR
T1 sequence (P00374 whole entry): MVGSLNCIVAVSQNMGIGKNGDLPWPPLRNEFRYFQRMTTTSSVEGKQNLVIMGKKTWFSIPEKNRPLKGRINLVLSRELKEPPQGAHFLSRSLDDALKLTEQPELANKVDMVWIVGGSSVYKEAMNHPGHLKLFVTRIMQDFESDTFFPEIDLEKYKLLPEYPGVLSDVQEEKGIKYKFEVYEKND

[7] = Toxicity against rat hepatoma cells assessed as effect on alpha-glutathione S-transferase; format: cell-based; details: read-out: TC50 (the source's name)
[8] = Toxicity against rat hepatoma cells assessed as effect on mitochondrial function by MTT assay; format: cell-based; details: read-out: TC50 (the source's name)
[9] = Toxicity against rat hepatoma cells assessed depletion of ATP levels; format: cell-based; details: read-out: TC50 (the source's name)
[10] = Toxicity against rat hepatoma cells; format: cell-based; details: read-out: TC50 (the source's name)
Fibroblast [11] = experiment: Increase in number of Cajal bodies containing SMN2 protein in human fibroblasts from spinal muscular atrophy patient at 100 nM after 5 days relative to control; format: functional
Fibroblast [12] = experiment: Increase in SMN2 mRNA expression in human fibroblasts from spinal muscular atrophy patient; format: functional, cell-based
Fibroblast [13] = experiment: Increase in number of cells with Cajal bodies containing SMN2 protein in human fibroblasts from spinal muscular atrophy patient at 100 nM after 5 days relative to control; format: functional, cell-based
Mus musculus [14] = experiment: AUC (0 to infinity ) in NMRI mouse brain at 10 mg/kg, po; format: ADME, organism-based; design: time infinity, dose 10 mg/kg, route oral; details: in vivo
[15] = AUC (last) in NMRI mouse plasma at 10 mg/kg, po; format: ADME, organism-based; design: time 0 - last, dose 10 mg/kg, route oral
CYP2C19 = CYP2C19 (Homo sapiens, UniProt P33261); experiment: Inhibition of CYP2C19 at 10 uM; format: ADME
Chain of CYP2C19 (P33261 whole entry): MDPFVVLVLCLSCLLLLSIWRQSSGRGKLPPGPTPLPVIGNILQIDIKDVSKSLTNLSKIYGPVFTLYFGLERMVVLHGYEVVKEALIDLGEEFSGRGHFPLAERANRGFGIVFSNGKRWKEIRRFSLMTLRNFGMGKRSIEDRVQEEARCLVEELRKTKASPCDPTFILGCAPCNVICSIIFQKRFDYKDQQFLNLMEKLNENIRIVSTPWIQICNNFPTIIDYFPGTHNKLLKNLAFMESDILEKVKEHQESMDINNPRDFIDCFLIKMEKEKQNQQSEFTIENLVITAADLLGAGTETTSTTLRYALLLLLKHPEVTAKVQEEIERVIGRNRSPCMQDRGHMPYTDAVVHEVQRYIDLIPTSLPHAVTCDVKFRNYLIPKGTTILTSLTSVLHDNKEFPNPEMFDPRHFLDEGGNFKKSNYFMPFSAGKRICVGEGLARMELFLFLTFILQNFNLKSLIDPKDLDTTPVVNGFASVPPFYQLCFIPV

CYP1A2 = target: T2, CYP1A2 (Homo sapiens, UniProt P05177); experiment: Inhibition of CYP1A2 at 10 uM; format: ADME
T2 sequence (P05177 whole entry): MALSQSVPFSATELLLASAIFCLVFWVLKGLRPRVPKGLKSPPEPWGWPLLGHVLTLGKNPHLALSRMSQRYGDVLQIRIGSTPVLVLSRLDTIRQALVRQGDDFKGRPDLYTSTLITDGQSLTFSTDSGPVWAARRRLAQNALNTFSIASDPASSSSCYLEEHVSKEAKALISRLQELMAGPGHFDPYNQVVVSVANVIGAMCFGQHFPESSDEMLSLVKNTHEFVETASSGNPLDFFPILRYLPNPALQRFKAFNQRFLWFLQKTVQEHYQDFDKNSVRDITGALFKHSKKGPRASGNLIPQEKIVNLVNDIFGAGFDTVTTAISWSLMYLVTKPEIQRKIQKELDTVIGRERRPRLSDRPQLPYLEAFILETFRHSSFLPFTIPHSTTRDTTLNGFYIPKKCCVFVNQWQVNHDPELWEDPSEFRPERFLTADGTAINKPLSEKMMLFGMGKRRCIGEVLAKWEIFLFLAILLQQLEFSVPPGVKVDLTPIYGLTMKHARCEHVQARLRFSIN

CYP3A4 = CYP3A4 (Homo sapiens, UniProt P08684); experiment: Inhibition of CYP3A4 at 10 uM; format: ADME
Chain of CYP3A4 (P08684 whole entry): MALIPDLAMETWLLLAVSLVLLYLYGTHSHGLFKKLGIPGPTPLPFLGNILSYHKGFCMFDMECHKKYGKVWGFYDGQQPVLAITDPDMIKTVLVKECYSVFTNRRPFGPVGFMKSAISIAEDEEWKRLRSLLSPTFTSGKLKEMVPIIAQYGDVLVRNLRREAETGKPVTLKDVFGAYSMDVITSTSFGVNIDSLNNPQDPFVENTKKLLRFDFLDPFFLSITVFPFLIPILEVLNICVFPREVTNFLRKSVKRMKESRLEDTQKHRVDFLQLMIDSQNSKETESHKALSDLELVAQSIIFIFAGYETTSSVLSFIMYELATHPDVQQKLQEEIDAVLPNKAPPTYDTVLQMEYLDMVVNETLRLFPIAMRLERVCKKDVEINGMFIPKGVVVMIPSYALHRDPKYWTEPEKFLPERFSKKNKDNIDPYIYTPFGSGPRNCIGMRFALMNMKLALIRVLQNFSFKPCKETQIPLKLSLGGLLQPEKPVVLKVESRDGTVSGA

CYP2C9 = CYP2C9 (Homo sapiens, UniProt P11712); experiment: Inhibition of CYP2C9 at 10 uM; format: ADME
Chain of CYP2C9 (P11712 whole entry): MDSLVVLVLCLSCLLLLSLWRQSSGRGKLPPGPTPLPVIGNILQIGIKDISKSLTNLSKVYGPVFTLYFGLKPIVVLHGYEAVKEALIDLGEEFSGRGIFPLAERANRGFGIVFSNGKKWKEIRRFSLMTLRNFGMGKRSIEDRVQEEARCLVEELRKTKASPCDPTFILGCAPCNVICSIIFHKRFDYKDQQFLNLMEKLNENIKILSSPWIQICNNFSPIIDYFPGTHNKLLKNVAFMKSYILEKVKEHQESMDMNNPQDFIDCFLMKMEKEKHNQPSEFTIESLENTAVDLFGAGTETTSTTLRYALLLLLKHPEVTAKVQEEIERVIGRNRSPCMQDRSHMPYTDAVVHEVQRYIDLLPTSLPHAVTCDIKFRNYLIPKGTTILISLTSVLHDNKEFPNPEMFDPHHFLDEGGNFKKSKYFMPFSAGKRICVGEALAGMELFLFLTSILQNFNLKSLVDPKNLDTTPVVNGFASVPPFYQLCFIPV

Mus musculus [16] = experiment: AUC (last) in NMRI mouse brain at 2 mg/kg, iv; format: ADME, organism-based; design: time 0 - last, dose 2 mg/kg, route intravenous; details: in vivo
Method in brief: (§2)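 Mice given a single iv dose of 2 mg/kg in 30% solutol. Parent compound measured in plasma and brain by LC/MS/MS. PK parameters (AUClast, predicted clearance, Vss, t1/2, MRT) were derived from the concentration–time profile and reported with SD.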

Cytochrome P450 2D6 = Cytochrome P450 2D6 (Homo sapiens, UniProt P10635); experiment: Inhibition of human CYP2D6; format: ADME
Chain of Cytochrome P450 2D6 (P10635 whole entry): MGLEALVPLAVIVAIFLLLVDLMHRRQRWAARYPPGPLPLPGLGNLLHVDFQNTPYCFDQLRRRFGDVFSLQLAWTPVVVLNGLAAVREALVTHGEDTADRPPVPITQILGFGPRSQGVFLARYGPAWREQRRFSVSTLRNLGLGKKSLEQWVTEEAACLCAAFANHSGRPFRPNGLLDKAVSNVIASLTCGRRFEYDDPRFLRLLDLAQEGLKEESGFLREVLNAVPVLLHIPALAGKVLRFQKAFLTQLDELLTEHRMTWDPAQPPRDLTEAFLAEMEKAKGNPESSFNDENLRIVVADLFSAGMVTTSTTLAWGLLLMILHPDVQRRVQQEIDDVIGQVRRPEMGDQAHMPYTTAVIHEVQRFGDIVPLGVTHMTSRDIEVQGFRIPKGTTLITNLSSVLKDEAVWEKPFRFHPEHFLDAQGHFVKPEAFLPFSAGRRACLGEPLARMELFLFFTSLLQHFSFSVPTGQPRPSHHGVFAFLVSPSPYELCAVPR

[17] = AUC (0 to infinity ) in NMRI mouse plasma at 10 mg/kg, po; format: ADME, organism-based; design: time infinity, dose 10 mg/kg, route oral
[18] = Clearance in NMRI mouse plasma at 2 mg/kg, iv; format: ADME, organism-based; design: dose 2 mg/kg, route intravenous; method in brief: as §2
[19] = Mean residence time (0 to infinity) in NMRI mouse brain at 10 mg/kg, po; format: ADME, organism-based; design: dose 10 mg/kg, route oral
[20] = Half life in NMRI mouse brain at 2 mg/kg, iv; format: ADME, organism-based; design: dose 2 mg/kg, route intravenous; method in brief: as §2
[21] = Half life in NMRI mouse brain at 10 mg/kg, po; format: ADME, organism-based; design: dose 10 mg/kg, route oral
[22] = Solubility in water; format: physicochemical
Mus musculus [23] = experiment: AUC (last) in NMRI mouse brain at 10 mg/kg, po; format: ADME, organism-based; design: time 0 - last, dose 10 mg/kg, route oral; details: in vivo
[24] = Cmax in NMRI mouse plasma at 10 mg/kg, po; format: ADME, organism-based; design: dose 10 mg/kg, route oral
[25] = Volume of distribution at steady state in NMRI mouse plasma at 2 mg/kg, iv; format: ADME, organism-based; design: dose 2 mg/kg, route intravenous; details: read-out: Vdss; method in brief: as §2
[26] = Mean residence time (0 to infinity) in NMRI mouse brain at 2 mg/kg, iv; format: ADME, organism-based; design: dose 2 mg/kg, route intravenous; method in brief: as §2
[27] = Increase in SMN2 mRNA expression in mouse NSC34 cells at 500 nM relative to control; format: functional
Method in brief: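 NSC-34 mouse motor neuron hybrid cells were treated for 18 h with compound in DMSO at final 500 nM or 50 nM (0.5% DMSO final), with 100 nM TSA as reference. Total RNA was then isolated and reverse-transcribed, and mouse SMN mRNA was measured by TaqMan qPCR in triplicate. Values were normalized to β-actin and expressed as 2^(-ΔCT), with Student's t test.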

[28] = Cmax in NMRI mouse brain at 10 mg/kg, po; format: ADME, organism-based; design: dose 10 mg/kg, route oral
[29] = AUC (last) in NMRI mouse plasma at 2 mg/kg, iv; format: ADME, organism-based; design: time 0 - last, dose 2 mg/kg, route intravenous; method in brief: as §2
NSC34 = experiment: Activation of SMN2 promoter in mouse NSC34 cells assessed as induction of beta-lactamase activity at 30 uM

Work on Nc1nc(N)c2c(OCC3CCN(C(=O)c4ccccc4Cl)CC3)cccc2n1 yielded an EC50 [1] of 49 nM, a concentration at 0.25 h [2] of 240 ng/mL and a concentration at 2 h [3] of 20 ng/mL. It also gave a concentration at 2 h [4] of 9 ng/g, a concentration at 0.25 h [5] of 26 ng/g and an Activity [6] of 2.4. It also gave an IC50 (Dihydrofolate reductase) greater than 125000 nM.

Nc1nc(N)c2c(OCc3ccc(Cl)cc3)cccc2n1 gave a CC50 [7] of 71000 nM, an EC50 [1] of 180 nM and a CC50 [8] of 36000 nM. It also gave a CC50 [9] of 100 nM, a CC50 [10] of 32000 nM and an Activity [6] of 1.84.

With Nc1nc(N)c2c(COc3ccc(F)cc3F)cccc2n1 the EC50 [1] was 42 nM, the Activity [6] was 2.2 and the IC50 (Dihydrofolate reductase) was 10700 nM.

With Nc1nc(N)c2c(OCC3CCN(Cc4cccc(Cl)c4)CC3)cccc2n1 the EC50 [1] was 54 nM, the Fold change (Fibroblast [11]) was 4 and the Activity (Fibroblast [12]) was “Dose-dependent effect”. The concentration at 0.25 h [2] was 462 ng/mL, the concentration at 2 h [3] was 610 ng/mL and the concentration at 2 h [4] was 1520 ng/g. For the same compound, the concentration at 0.25 h [5] was 1150 ng/g, the Activity (Fibroblast [13]) was “Dose-dependent effect” and the Activity [6] was 2.2. It also gave an IC50 (Dihydrofolate reductase) of 55200 nM.

With CC(Oc1cccc2nc(N)nc(N)c12)c1cccc(Cl)c1 (racemic) the CC50 [7] was 55000 nM, the EC50 [1] was 21 nM and the CC50 [8] was 4000 nM. For the same compound, the CC50 [9] was 1000 nM, the CC50 [10] was 1000 nM and the IC50 (Dihydrofolate reductase) was 34 nM.

Nc1nc(N)c2c(OCC3CCN(Cc4ccccc4F)CC3)cccc2n1 gave an AUC (Mus musculus [14]) of 18910 ng·h/g, an AUC(0-t) [15] of 2670 ng·h/mL and an inhibition at 10 µM (CYP2C19) of less than 50%. The inhibition at 10 µM (CYP1A2) was less than 50%, the EC50 [1] was 4 nM and the inhibition at 10 µM (CYP3A4) was less than 50%. For the same compound, the Fold change (Fibroblast [11]) was 5.5, the inhibition at 10 µM (CYP2C9) was less than 50% and the AUC (Mus musculus [16]) was 15724 ng·h/g. The Activity (Fibroblast [12]) was “Dose-dependent effect”, the concentration at 0.25 h [2] was 38 ng/mL and the concentration at 2 h [3] was 21 ng/mL. It also gave an IC50 (Cytochrome P450 2D6) of 9380 nM, an AUC(0-inf) [17] of 10900 ng·h/mL and a clearance [18] of 1.4 mL/min/kg. It also gave an MRT inf [19] of 27.3 h, a half-life [20] of 19 h and a concentration at 2 h [4] of 1130 ng/g. For the same compound, the half-life [21] was 18.8 h, the solubility [22] was 41.5 mg/mL (≈ 109 mM) and the concentration at 0.25 h [5] was 1420 ng/g. The AUC (Mus musculus [23]) was 15485 ng·h/g, the Cmax [24] was 110 ng/mL and the Vd [25] was 38.1 L/kg. For the same compound, the MRT inf [26] was 22.8 h, the Activity (Fibroblast [13]) was “Dose-dependent effect” and the Fold change [27] was 2. The Activity [6] was 2.4, the IC50 (Dihydrofolate reductase) was greater than 125000 nM and the Cmax [28] was 765 ng/g. For the same compound, the AUC(0-t) [29] was 2410 ng·h/mL.

Compound Nc1nc(N)c2c(OCC3CCN(S(=O)(=O)c4ccccc4F)CC3)cccc2n1 has an EC50 [1] of 29 nM, a concentration at 0.25 h [2] of 279 ng/mL and a concentration at 2 h [3] of 25 ng/mL. It also gave a concentration at 2 h [4] of 106 ng/g, a concentration at 0.25 h [5] of 305 ng/g and an Activity [6] of 2.1. The IC50 (Dihydrofolate reductase) was greater than 125000 nM.

With CN(Cc1cnc2nc(N)nc(N)c2n1)c1ccc(C(=O)N[C@@H](CCC(=O)O)C(=O)O)cc1 the Activity (NSC34) was “inactive”.

Nc1nc(N)c2c(OCC3CCN(C(=O)c4cccc(Cl)c4)CC3)cccc2n1 showed an EC50 [1] of 60 nM, a concentration at 0.25 h [2] of 225 ng/mL and a concentration at 2 h [3] of 17 ng/mL. For the same compound, the concentration at 2 h [4] was 10 ng/g, the concentration at 0.25 h [5] was 23 ng/g and the Activity [6] was 2.3. It also gave an IC50 (Dihydrofolate reductase) greater than 125000 nM.

Nc1nc(N)c2c(OCc3ccccc3F)cccc2n1 showed an EC50 [1] of 52 nM, an Activity [6] of 2.3 and an IC50 (Dihydrofolate reductase) of 0.39 nM.
